Substitutions are numbered along the chain they refer to.
Columns and labels:
Settings in all cases: stereoisomer not certain
A0A140T8K0 = test system: T1, A0A140T8K0
T1 sequence (whole entry): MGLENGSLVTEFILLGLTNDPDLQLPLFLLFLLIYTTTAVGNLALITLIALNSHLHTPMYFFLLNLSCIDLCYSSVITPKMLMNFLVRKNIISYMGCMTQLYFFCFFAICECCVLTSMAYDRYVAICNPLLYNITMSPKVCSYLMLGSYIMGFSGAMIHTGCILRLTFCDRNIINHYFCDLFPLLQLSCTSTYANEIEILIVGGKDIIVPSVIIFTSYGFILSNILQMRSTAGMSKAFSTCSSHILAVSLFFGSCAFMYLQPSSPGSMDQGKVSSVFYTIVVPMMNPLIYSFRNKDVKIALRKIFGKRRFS
Summary of the method: (§1)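 Assay methods differ from source to source, frequently being transient luciferase assays in mammalian cell lines. For each receptor–molecule pair, the label responsive (active) applies when the original authors judged the measured signal statistically different from baseline, and non-responsive (inactive) applies otherwise.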

A0A140T8K4 = test system: T2, A0A140T8K4
T2 sequence (whole entry): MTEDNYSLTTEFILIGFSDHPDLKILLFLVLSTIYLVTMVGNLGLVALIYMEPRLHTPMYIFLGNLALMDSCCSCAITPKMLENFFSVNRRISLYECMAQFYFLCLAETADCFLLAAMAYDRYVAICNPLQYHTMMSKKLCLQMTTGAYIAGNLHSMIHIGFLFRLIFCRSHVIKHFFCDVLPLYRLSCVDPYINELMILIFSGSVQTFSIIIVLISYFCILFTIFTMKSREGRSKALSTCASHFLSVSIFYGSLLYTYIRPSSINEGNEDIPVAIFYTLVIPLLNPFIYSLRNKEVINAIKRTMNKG
Summary of the method: as §1

A0A2J8MY22 = test system: T3, A0A2J8MY22
T3 sequence (whole entry): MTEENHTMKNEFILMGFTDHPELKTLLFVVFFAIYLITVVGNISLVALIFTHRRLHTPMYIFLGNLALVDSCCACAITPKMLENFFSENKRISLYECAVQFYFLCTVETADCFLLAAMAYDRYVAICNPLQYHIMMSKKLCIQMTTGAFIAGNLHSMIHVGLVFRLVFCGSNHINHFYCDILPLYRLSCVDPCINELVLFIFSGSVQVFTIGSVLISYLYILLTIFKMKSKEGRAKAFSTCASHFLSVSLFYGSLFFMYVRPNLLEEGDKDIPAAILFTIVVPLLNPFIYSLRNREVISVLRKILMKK
Summary of the method: as §1

A0A2R8ZIW4 = test system: T4, A0A2R8ZIW4
T4 sequence (whole entry): T3 sequence (whole entry) with V39I, I280V
Summary of the method: as §1

A0A3Q7SVK8 = test system: T5, A0A3Q7SVK8
T5 sequence (whole entry): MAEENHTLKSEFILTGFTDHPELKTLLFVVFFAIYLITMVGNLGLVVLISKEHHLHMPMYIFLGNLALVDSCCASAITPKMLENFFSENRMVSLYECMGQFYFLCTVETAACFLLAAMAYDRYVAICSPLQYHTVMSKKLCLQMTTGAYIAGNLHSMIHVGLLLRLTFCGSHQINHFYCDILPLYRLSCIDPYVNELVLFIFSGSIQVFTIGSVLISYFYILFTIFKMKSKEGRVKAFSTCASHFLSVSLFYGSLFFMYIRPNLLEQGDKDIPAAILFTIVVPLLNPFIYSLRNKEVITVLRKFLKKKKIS
Summary of the method: as §1

A0A6P3DZI2 = test system: T6, A0A6P3DZI2
T6 sequence (whole entry): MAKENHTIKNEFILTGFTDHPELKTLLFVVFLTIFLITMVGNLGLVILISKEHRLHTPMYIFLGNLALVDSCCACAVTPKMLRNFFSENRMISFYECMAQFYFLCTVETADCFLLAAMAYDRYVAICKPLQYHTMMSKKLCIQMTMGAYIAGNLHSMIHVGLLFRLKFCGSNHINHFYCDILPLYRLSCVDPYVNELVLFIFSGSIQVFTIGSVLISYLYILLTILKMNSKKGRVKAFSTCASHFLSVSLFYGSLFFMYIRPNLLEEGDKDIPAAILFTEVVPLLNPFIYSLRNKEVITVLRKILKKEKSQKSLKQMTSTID
Summary of the method: as §1

A0A6P6H1F7 = test system: T7, A0A6P6H1F7
T7 sequence (whole entry): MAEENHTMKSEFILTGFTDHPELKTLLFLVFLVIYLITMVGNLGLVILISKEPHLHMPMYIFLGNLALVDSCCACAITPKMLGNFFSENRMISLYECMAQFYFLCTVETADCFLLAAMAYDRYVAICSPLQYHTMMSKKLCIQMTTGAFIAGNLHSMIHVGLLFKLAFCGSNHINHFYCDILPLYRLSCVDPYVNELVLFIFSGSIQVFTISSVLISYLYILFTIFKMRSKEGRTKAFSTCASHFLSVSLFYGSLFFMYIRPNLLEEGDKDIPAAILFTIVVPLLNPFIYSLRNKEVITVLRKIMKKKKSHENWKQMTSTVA
Summary of the method: as §1

O10A6 [1] = test system: O10A6
Summary of the method: as §1
Target sequence in this assay (as listed by the source): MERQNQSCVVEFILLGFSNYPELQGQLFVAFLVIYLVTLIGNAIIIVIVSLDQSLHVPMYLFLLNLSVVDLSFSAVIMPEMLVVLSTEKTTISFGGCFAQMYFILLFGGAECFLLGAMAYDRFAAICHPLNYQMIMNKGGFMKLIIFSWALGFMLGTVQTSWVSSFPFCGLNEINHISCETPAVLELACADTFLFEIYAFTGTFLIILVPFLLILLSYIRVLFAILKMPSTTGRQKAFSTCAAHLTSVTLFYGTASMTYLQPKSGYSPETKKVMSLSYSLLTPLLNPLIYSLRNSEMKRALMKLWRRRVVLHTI

O10A6 [2] = test system: T8, O10A6; remark: listed apart in the source
T8 sequence (whole entry): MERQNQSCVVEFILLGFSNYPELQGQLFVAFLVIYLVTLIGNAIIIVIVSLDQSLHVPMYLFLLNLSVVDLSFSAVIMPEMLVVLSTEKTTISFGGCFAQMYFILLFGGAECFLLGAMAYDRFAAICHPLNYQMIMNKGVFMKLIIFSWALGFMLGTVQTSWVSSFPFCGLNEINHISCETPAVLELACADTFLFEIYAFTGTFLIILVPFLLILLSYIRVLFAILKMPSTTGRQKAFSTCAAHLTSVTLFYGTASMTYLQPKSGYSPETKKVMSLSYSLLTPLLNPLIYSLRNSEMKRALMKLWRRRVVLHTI
Summary of the method: as §1

O10A6 [3] = test system: O10A6; remark: listed apart in the source
Summary of the method: as §1
Target sequence in this assay (as listed by the source): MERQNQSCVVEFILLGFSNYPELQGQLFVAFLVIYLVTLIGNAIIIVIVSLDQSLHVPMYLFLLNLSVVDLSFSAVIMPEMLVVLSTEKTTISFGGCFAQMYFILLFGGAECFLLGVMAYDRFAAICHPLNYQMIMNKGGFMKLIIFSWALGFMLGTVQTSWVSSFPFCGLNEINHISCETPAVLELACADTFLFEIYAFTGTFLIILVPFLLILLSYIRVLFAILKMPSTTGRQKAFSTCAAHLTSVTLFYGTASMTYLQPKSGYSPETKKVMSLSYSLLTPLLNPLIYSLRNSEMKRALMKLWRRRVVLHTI

O10A2 H43R H207R K258T = test system: T9, O10A2 H43R H207R K258T
T9 sequence (whole entry): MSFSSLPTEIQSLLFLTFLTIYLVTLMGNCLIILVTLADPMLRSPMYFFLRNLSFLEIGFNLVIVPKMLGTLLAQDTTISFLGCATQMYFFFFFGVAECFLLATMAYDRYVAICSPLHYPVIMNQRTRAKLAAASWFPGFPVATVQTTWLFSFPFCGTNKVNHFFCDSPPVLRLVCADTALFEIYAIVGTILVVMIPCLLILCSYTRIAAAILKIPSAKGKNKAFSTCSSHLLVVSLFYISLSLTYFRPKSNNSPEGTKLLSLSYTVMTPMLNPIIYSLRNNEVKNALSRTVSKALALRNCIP
Summary of the method: as §1

O10A3 C8G = test system: T10, O10A3 C8G
T10 sequence (whole entry): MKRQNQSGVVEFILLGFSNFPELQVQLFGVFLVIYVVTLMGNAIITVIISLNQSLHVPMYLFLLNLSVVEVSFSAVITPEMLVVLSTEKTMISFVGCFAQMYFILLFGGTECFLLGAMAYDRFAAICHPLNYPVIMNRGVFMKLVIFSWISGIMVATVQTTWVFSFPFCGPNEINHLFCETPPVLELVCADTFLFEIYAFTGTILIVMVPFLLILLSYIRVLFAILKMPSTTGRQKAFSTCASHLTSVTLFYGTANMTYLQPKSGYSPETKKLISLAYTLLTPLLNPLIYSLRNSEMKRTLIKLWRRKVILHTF
Summary of the method: as §1

O10AD G65C = test system: T11, O10AD G65C
T11 sequence (whole entry): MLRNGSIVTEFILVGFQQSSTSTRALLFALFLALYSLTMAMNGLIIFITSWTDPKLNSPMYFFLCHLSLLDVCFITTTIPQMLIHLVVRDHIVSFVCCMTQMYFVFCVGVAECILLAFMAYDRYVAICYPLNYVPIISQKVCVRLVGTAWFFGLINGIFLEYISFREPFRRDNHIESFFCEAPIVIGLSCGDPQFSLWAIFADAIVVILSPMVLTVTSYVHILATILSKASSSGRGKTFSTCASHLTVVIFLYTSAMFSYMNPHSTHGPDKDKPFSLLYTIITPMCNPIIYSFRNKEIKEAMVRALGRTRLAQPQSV
Summary of the method: as §1

O10D3 V134A R197K = test system: T12, O10D3 V134A R197K
T12 sequence (whole entry): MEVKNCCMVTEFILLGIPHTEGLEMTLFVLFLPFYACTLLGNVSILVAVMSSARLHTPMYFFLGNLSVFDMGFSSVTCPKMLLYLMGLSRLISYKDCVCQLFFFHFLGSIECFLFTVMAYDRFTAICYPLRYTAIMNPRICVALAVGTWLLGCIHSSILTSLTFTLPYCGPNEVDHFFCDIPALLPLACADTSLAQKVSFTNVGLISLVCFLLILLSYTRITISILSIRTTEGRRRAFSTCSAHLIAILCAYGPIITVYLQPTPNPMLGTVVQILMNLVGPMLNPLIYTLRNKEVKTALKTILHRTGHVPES
Summary of the method: as §1

O10G4 L24P V195E = test system: T13, O10G4 L24P V195E
T13 sequence (whole entry): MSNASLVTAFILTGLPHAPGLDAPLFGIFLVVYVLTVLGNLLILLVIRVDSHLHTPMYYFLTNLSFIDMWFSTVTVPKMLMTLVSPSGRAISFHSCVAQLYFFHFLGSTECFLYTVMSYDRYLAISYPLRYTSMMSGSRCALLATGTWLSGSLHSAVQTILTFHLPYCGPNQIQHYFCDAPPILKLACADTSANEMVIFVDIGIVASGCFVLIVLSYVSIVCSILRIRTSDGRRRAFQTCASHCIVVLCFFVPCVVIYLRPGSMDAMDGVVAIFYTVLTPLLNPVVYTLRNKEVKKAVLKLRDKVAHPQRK
Summary of the method: as §1

O10G7 A18V P19Q G20A = test system: T14, O10G7 A18V P19Q G20A
T14 sequence (whole entry): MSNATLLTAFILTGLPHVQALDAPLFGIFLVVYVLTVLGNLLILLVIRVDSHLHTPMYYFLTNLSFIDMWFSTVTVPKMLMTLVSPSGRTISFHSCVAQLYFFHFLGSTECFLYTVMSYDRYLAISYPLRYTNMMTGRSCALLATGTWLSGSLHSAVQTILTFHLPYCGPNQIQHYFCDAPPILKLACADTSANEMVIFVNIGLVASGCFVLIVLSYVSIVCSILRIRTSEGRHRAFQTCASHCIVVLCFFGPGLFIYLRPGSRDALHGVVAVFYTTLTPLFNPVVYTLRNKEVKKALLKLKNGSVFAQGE
Summary of the method: as §1

O10G7 I28V = test system: T15, O10G7 I28V
T15 sequence (whole entry): T14 sequence (whole entry) with V18A, Q19P, A20G, I28V
Summary of the method: as §1

A0A1L1SVG7 = test system: T16, A0A1L1SVG7
T16 sequence (whole entry): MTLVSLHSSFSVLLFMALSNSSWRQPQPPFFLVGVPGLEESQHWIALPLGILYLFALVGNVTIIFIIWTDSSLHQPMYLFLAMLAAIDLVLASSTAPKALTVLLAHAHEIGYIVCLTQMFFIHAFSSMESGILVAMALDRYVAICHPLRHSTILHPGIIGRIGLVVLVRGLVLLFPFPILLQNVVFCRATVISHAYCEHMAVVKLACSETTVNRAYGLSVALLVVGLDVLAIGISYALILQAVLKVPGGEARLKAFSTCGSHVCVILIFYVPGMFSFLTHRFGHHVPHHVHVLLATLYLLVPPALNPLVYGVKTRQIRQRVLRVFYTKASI
Summary of the method: as §1

Measured: odorant receptor agonist call

CCc1ncc(C)nc1CC
active: A0A2J8MY22 | A0A2R8ZIW4 | A0A3Q7SVK8 | A0A6P3DZI2 | A0A6P6H1F7
inactive: A0A140T8K0 | A0A140T8K4

CCC(=O)OCCCc1ccccc1
inactive: O10A6 [3]
active: O10A6 [1] | O10A6 [2]

CCCCCCC=CCCC=O
active: O10A6 [2]
inactive: O10A2 H43R H207R K258T | O10A3 C8G | O10AD G65C | O10D3 V134A R197K | O10G4 L24P V195E | O10G7 A18V P19Q G20A | O10G7 I28V

CCCCCCC(=O)[O-].[H+]
inactive: A0A140T8K4 | A0A1L1SVG7

CCCCCO
inactive: A0A140T8K4 | A0A1L1SVG7

CCC1OC(=O)C(O)=C1C (stereo not drawn)
inactive: O10A2 H43R H207R K258T | O10A3 C8G | O10A6 [2] | O10AD G65C | O10D3 V134A R197K | O10G4 L24P V195E | O10G7 A18V P19Q G20A | O10G7 I28V

CCC(C)c1nccnc1OC (stereo not drawn)
inactive: A0A140T8K0 | A0A140T8K4 | A0A6P3DZI2
active: A0A2J8MY22 | A0A2R8ZIW4 | A0A3Q7SVK8 | A0A6P6H1F7

CCc1nccnc1C(C)=O
active: A0A2J8MY22 | A0A2R8ZIW4 | A0A3Q7SVK8 | A0A6P6H1F7
inactive: A0A140T8K4 | A0A6P3DZI2

CCCCC=CCCCCC=O
active: O10A6 [2]

CC(=O)c1nccnc1C
active: A0A2J8MY22 | A0A2R8ZIW4 | A0A3Q7SVK8 | A0A6P6H1F7
inactive: A0A140T8K4 | A0A6P3DZI2

CC1CCc2nccnc21 (stereo not drawn)
active: A0A2J8MY22 | A0A2R8ZIW4 | A0A3Q7SVK8 | A0A6P6H1F7
inactive: A0A140T8K4 | A0A6P3DZI2

CCCCOC(=O)C(C)OC(=O)CCC (stereo not drawn)
inactive: A0A140T8K4 | A0A1L1SVG7

CCCCCCCC(=O)[O-].[H+]
inactive: A0A140T8K4 | A0A1L1SVG7

COc1cnccn1
active: A0A2J8MY22 | A0A2R8ZIW4 | A0A3Q7SVK8 | A0A6P6H1F7
inactive: A0A140T8K0 | A0A140T8K4 | A0A6P3DZI2

CC1=C(O)C(=O)C(C)O1 (stereo not drawn)
inactive: O10A2 H43R H207R K258T | O10A3 C8G | O10A6 [2] | O10AD G65C | O10D3 V134A R197K | O10G4 L24P V195E | O10G7 A18V P19Q G20A | O10G7 I28V

CCCCC=CCCC=O
active: O10A6 [2]

CCc1nccnc1CC
inactive: A0A140T8K0 | A0A140T8K4 | A0A6P3DZI2
active: A0A2J8MY22 | A0A2R8ZIW4 | A0A3Q7SVK8 | A0A6P6H1F7
